The list is not random: actives were taken first. Their share in the collection is about 1.5%.
T cell HTS – modulators of CD8 T cell-vesicle binding, primary screen, mouse 2C CD8+ T cells, flow cytometry; 2C CD8+ T cell-vesicle binding; active compounds read low; response (vesicle binding), % at 7 µM; 0.068% of 330,000 active;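 active means response, share of CD8 T cells binding vesicles, and their 90th percentile fluorescence all below set limits, cut at about 80% in these data, passing the limit was not always enough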;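 further: values below 100% mean blocked vesicle binding to the CD8+ T cells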
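Benchmarks: naked versus QL9-loaded vesicles / Assay system: purified 2C TCR transgenic mouse naive CD8+ T cells / Technique: high-throughput flow cytometry with anti-B7-1 and anti-CD8 staining / Timing: Cell–vesicle co-incubation 1.5 h at 37 °C, staining 20 min on ice / Read-out: percent CD8+ FL2 mean versus row control / Probe or stimulus: QL9-loaded Drosophila micro-vesicles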
CHT allo act – CHT positive allosteric modulators, primary screen, cell-based, membrane potential dye, choline EC20. High affinity choline transporter 1 (Homo sapiens), Q9GZV3. CHT-expressing cells; active compounds read high; LV-AA mutant CHT in HEK293 cells. B-score at 10 µM. 0.49% of 310,000 active;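 active means initial fluorescence not abnormally high and integrated response B-score, plate-corrected, over 3 SD above library mean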
VLA-4 inh – inhibition in human VLA-4 binding assay, primary screen, VLA-4 allosteric modulator project, MLPCN library, flow cytometry, VLA-4 expressing cells. ligand binding flow cytometry. inhibition, % (about 7 µM as worked out from the volumes in the protocol). 0.2% of 330,000 active. AID 2557, 2010. Integrin alpha-4 (Homo sapiens), P13612; in the data active means inhibition above about 50%
Target sequence (P13612 whole entry, looked up): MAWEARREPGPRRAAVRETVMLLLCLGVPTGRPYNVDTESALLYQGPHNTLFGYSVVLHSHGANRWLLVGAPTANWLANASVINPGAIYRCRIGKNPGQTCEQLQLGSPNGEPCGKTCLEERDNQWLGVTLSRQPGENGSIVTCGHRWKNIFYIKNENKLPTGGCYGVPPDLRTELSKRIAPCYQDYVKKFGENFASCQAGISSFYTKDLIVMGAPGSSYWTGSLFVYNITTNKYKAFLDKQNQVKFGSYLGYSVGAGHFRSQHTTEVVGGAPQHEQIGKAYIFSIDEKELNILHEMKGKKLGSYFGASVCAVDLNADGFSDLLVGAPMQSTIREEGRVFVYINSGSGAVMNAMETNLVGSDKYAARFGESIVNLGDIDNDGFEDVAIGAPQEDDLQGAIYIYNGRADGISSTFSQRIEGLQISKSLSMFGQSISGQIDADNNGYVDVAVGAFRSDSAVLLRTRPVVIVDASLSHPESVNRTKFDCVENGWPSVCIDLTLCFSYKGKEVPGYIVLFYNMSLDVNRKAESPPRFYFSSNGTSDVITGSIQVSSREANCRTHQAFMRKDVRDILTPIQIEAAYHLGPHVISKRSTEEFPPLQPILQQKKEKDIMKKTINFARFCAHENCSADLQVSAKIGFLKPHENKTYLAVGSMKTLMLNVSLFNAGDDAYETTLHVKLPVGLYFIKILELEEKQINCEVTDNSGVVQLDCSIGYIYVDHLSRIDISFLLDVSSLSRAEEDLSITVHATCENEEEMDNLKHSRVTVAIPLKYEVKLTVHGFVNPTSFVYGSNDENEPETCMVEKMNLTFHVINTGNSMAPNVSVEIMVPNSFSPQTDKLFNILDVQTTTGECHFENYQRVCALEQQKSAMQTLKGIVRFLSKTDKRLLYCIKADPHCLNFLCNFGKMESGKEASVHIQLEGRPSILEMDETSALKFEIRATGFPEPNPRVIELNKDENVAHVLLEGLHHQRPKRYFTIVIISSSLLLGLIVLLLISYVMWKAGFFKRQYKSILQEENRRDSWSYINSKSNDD
CHT inh – inhibitors of human choline transporter CHT; High affinity choline transporter 1 (Homo sapiens), Q9GZV3; CHT-expressing cells, membrane potential dye, choline response; active compounds read low; B-score at 10 µM; 0.86% of 310,000 active; AID 488975, 2010;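 active means B-score over 3 SD under the library average, and starting fluorescence ratio not unusually high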;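 further: choline stimulus applied at its EC90 after an EC20 pre-addition; B-score computed on integrated fluorescence ratio after choline addition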
VLA-4 mod pick – retest of VLA-4 allosteric modulators, confirmation, cell-based, cherry-picked plates, U937, HUTS-21 LIBS antibody; shares compounds with VLA-4 inh; U937 cells, HUTS-21 LIBS mAb binding, flow cytometry; LDV ligand present at threefold Kd; inhibition, % at 6.7 µM; 2% of 1,300 active; in the data active means inhibition above about 40%
Large screens that a line does not name were inactive (follow-up assays come after a bar, where shown).

CCOC(=O)CSc1nc(C)[nH]c1[N+](=O)[O-]	none | VLA-4 mod pick inactive
O=C(COc1ccccc1)NCc1nnc2c3ccccc3c(-c3ccccc3)nn12	VLA-4 inh 56 | VLA-4 mod pick inactive
O=C(COC(=O)c1ccccc1C(=O)c1ccc(Cl)c([N+](=O)[O-])c1)NC1CCCCCC1	VLA-4 inh 62 | VLA-4 mod pick inactive
O=C(CSc1nnc(-c2ccccc2Cl)o1)Oc1ccc(Br)cc1	VLA-4 inh 91 | VLA-4 mod pick inactive
CCOC(=O)c1c(NC2=NS(=O)(=O)c3ccccc32)sc2c1CCCCC2	none
CCO[C@@H]1OC(C(=O)Nc2ccccc2)=C[C@H](c2ccc(Br)cc2)[C@H]1CCCO	none
CC(=O)Nc1cccc(-c2cn3ccc(C)cc3n2)c1	none
CCc1nn2c(N3CCOCC3)cc(C)nc2c1-c1ccccc1	none | VLA-4 mod pick inactive
Cn1c(Sc2nc3ccccc3n2C)nc2ccccc21	VLA-4 inh 68 | VLA-4 mod pick inactive
COc1ccccc1NC(=O)C(C)N(C)CC(=O)Nc1cccc2ccccc12 (centres undefined)	none (no result: CHT allo act, CHT inh)
CCCCOc1ncnc2c1[nH]c1ccc(C)cc12	none | VLA-4 mod pick inactive
Cc1nc([N+](=O)[O-])c(NCCO)n1Cc1ccccc1	VLA-4 inh 54 | VLA-4 mod pick inactive
CCO[C@H]1OC(C(=O)N2CCN(Cc3ccccc3)CC2)=C[C@@H](C2CCCCC2)[C@@H]1CCCO	VLA-4 inh 53 | VLA-4 mod pick inactive
CC(C)C[C@H]1CN=C(Nc2ccccc2)N1CCC1CCCCC1	none
O=C(NCc1nnc2c3ccccc3c(-c3ccccc3)nn12)c1ccc(Cl)cc1	none
O=C(O)c1nn2c(C(F)(F)F)cc(-c3cccs3)nc2c1Cl	none | VLA-4 mod pick inactive
COc1ccc2c(c1)C1(Nc3ccccc3-c3nc4ccccc4n31)C(=O)N2 (centres undefined)	none
CCOC(=O)C1(C)NC(c2ccco2)C2C(=O)N(CC)C(=O)C21 (centres undefined)	none
Cc1ccc2c(c1)[C@H]1[C@H](CO2)[C@H](c2ccccc2)[C@]2(C)C(=O)NCC(=O)N12	none (no result: CHT allo act, CHT inh)
CCOC(=O)c1sc2ncn(/N=C/N(C)C)c(=O)c2c1C	none
CC(C)n1c(SCC(=O)NC2CC2)nnc1-c1ccco1	none
Cc1c(NC(=O)CCC2CCCCC2)c(=O)n(-c2ccccc2)n1C	none | VLA-4 mod pick inactive
CC1(c2ccncc2)Nc2ccccc2-c2nc3ccccc3n21 (centres undefined)	VLA-4 inh 51 | VLA-4 mod pick inactive
Cc1c(C)n(CC(O)CN2CCOCC2)c2ccccc12 (centres undefined)	none
O=C1CC(C(=O)Nc2nccs2)C(c2ccccc2)O1 (centres undefined)	none
CC(=O)NC(=S)Nc1ccc(NC(=O)c2cccs2)cc1	none | VLA-4 mod pick inactive
COc1ccc(CCNC(=O)CSc2nnnn2-c2ccccc2OC)cc1OC	none
Cc1ccc(CNC(=O)c2ccc(CNc3c(N4CCCC4)c(=O)c3=O)cc2)cc1	none
CN(C)S(=O)(=O)c1cccc(NC(=O)COC(=O)c2ccc3ccccc3n2)c1	none (no result: CHT allo act, CHT inh)
Cc1cc(C)c(S(=O)(=O)NCC(=O)NCc2cc(=O)n(C)c(=O)n2C)c(C)c1	none
O=C(c1ccco1)N1CCN(C(=O)c2cc(-c3ccccn3)nc3ccccc23)CC1	none | VLA-4 mod pick inactive
Nc1ccc(CCNc2ncnc3c2ncn3[C@@H]2O[C@H](CO)[C@@H](O)[C@H]2O)cc1	none | VLA-4 mod pick inactive
COc1ccc(/C=C/c2ccc3ccccc3[n+]2C)cc1OC	none
Cc1c(NC(=O)C2CCCN2S(=O)(=O)c2ccccc2)c(=O)n(-c2ccccc2)n1C (centres undefined)	none | VLA-4 mod pick inactive
Cc1ccc(NC(=O)CN2CCc3cc4c(cc3C2)OCCCO4)cc1	VLA-4 inh 55 | VLA-4 mod pick inactive
Cc1ccc(NC(=O)C2C3CC4OC(=O)C2C4C3)cc1Cl (centres undefined)	VLA-4 inh 56 | VLA-4 mod pick inactive
CCn1nc(C)cc1C(=O)n1nc(C)c(Sc2ncccn2)c1C	none
CCCCn1c(NC(=O)c2ccc(F)cc2)c(C#N)c2nc3ccccc3nc21	none
O=C(NCC(c1ccco1)N1CCc2ccccc21)c1c(F)cccc1F (centres undefined)	none
OCC1OC(n2cnc3c(NCCc4ccccc4)ncnc32)C(O)C1O (centres undefined)	none | VLA-4 mod pick inactive
